From ChEMBL document CHEMBL1166014, “Targeting efflux pumps-In vitro investigations with acridone derivatives and identification of a lead molecule for MDR modulation” (Bioorg Med Chem, 2010)
Converted amounts (≈) assume the structure as drawn. The source made the active and inactive calls. The rule behind the calls is not given here.

Assays:
[1] = Binding affinity to P-gp at 0.05 uM after 30 mins by spectrophotometry
Procedure, shortened: (§1)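 P-gp vesicles from DC-3F/ADX MDR cells; basal MgATP hydrolysis measured by PK/LDH-coupled NADH oxidation (PEP, NADH), with non-specific ATPase inhibitor; vesicles 5 min at 37 °C, compound added (final 0.05, 0.5, 5 µM) 5 min, MgATP then 20 min at 37 °C; A340 read twice 20 min apart; triplicate; verapamil, vinblastine, progesterone references.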

[2] = Binding affinity to P-gp at 0.5 uM after 30 mins by spectrophotometry; procedure, shortened: as §1
[3] = Binding affinity to P-gp at 5 uM after 30 mins by spectrophotometry; procedure, shortened: as §1
Candida albicans [4] = assay: Antifungal activity at Candida albicans CAI4 after 48 hrs by ELISA; type: functional; settings: CAI4, 48 h
Procedure, shortened: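 Broth microdilution; CAI4 streaked on YEPD, 30 °C 24 h; compounds serially diluted twofold in YEPD, solvent diluted alongside; growth control column; 30 °C 48 h; OD600 on plate reader; MIC80 = concentration giving 80% growth inhibition vs no-compound growth.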

[5] = Binding affinity to Mg2+ at 100 uM in HEPES buffer of pH 7.2 by spectrophotometry
Procedure, shortened: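 Compound at 10^-4 M in 10^-2 M HEPES pH 7.2 titrated with Mg²⁺ (0–0.5 × 10^-4 M); absorbance changes at 270–310, 390–415 and 320–340 nm monitored; binding constant by Benesi–Hildebrand equation.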

ATP = assay: Binding affinity to ATP at 50 uM in HEPES buffer of pH 7.2 by spectrophotometry
Procedure, shortened: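 UV-vis titration: compound held constant at 50 µM in HEPES pH 7.2, titrated with NaATP (from 10^-2 M stock) over 0–3 equiv; absorbance change followed; binding constant from Benesi–Hildebrand plot.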

[6] = Binding affinity to P-gp assessed as increase in basal protein activity at 5 uM after 30 mins by spectrophotometry; procedure, shortened: as §1
[7] = Binding affinity to P-gp assessed as increase in basal protein activity at 0.05 uM after 30 mins by spectrophotometry; procedure, shortened: as §1
[8] = Binding affinity to P-gp assessed as increase in basal protein activity at 0.5 uM after 30 mins by spectrophotometry; procedure, shortened: as §1
Candida albicans [9] = assay: Effect of membrane integrity of Candida albicans CAI4 at 800 ug/ml after 48 hrs by spot assay in presence of 300 ug/ml calcofluor white; type: functional, organism-based
Procedure, shortened: (§2)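 Spot assay on YEPD-agar plates containing compound (with Congo red or calcofluor white where applicable); solvent (MeOH/DMSO 1:1) and YEPD-only control plates; CAI4 primary culture 16 h, secondary 5 h at 30 °C from 4% inoculum, diluted in 0.9% saline; 10⁵ to 10⁰ cells spotted; 30 °C 48 h, growth scored.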

[10] = target: T1, Multidrug resistance protein CDR2 (Candida albicans (strain SC5314 / ATCC MYA-2876) (Yeast)) (UniProt P78595); assay: Inhibition of CDR2-mediated efflux of rhodamine 6G in Candida albicans CAI4 at 800 ug/ml up to 60 mins by spectrofluorimetry in presence of 2 mM 2-deoxyglucose treated for 2 hrs before compound addition
T1 sequence (whole entry): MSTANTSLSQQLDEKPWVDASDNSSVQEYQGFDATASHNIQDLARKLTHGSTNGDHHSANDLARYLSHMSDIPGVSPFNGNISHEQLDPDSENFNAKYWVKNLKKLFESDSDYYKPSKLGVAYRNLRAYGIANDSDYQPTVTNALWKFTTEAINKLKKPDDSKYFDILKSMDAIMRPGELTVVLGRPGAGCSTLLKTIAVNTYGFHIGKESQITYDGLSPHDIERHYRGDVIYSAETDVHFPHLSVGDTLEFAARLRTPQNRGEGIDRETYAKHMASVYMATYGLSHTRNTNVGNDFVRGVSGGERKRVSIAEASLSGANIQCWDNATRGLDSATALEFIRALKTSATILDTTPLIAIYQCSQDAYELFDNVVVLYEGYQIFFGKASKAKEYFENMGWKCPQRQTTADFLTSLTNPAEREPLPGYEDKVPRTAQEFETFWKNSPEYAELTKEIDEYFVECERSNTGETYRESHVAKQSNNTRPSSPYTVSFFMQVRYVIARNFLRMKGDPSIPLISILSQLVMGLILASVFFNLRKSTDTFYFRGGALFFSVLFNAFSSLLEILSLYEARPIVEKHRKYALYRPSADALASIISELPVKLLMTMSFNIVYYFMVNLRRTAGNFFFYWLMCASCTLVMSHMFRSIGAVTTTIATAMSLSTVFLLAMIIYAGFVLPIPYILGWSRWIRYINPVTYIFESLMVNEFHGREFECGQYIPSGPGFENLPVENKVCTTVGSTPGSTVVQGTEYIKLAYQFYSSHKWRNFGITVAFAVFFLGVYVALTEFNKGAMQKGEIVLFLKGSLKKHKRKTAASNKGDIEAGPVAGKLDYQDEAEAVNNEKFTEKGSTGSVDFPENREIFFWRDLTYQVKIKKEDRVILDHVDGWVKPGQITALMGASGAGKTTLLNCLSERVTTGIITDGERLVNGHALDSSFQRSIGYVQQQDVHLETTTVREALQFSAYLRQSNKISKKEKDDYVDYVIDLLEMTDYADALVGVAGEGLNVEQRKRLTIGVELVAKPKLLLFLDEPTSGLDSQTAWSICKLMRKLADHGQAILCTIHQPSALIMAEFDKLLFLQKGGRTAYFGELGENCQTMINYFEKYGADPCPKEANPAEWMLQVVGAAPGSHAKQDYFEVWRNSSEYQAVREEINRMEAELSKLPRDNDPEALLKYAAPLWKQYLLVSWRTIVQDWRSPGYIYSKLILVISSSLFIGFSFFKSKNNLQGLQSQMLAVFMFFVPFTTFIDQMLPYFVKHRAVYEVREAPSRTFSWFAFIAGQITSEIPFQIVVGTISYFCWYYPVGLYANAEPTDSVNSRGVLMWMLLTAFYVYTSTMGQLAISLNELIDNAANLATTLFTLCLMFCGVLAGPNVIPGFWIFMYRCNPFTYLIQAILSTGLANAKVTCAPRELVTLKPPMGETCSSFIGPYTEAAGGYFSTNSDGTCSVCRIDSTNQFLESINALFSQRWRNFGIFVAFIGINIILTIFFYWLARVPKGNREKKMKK
Procedure, shortened: (§3)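 C. albicans CAI4 secondary culture (YEPD, 30 °C, ~5 h) washed in PBS, 2% cell suspension de-energised with 2 mM 2-deoxyglucose on rocker 2 h; R6G loaded, cells pelleted, washed, resuspended in PBS with or without 2% glucose; compound at 800 µg/ml with MeOH/DMSO 1:1 solvent control; supernatant R6G fluorescence read (ex 529, em 553 nm) over time.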

Candida albicans [11] = assay: Antifungal activity at Candida albicans CAI4 assessed as inhibition of fungal growth at 0.9 mg/ml after 48 hrs by spot assay; type: functional, organism-based; procedure, shortened: as §2
[12] = target: Multidrug resistance protein CDR1 (Candida albicans) (UniProt P43071); assay: Inhibition of CDR1-mediated efflux of rhodamine 6G in Candida albicans CAI4 at 800 ug/ml up to 60 mins by spectrofluorimetry in presence of 2 mM 2-deoxyglucose treated for 2 hrs before compound addition; procedure, shortened: as §3
Candida albicans [13] = assay: Effect of membrane integrity of Candida albicans CAI4 at 800 ug/ml after 48 hrs by spot assay in presence of 300 ug/ml congo red; type: functional, organism-based; procedure, shortened: as §2
[14] = target: Multidrug resistance protein CDR1 (Candida albicans) (UniProt P43071); assay: Modulation of CDR1-mediated rhodamine 6G accumulation in Candida albicans CAI4 assessed as increase in R6G influx at 800 ug/ml after 180 mins by spectrofluorimetry
Procedure, shortened: (§4)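 C. albicans CAI4 secondary culture (YEPD, 30 °C, ~5 h) washed in PBS, 2% suspension in PBS with 2 mM 2-deoxyglucose rocked 2 h; compound added at 800 µg/ml (MeOH/DMSO 1:1 solvent control), then R6G; aliquots over 0–180 min centrifuged, R6G left in supernatant measured as OD527.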

Candida albicans [15] = assay: Antifungal activity at Candida albicans CAI4 assessed as reduction in colony formation at 1 mg/ml after 48 hrs by spot assay; type: functional, organism-based; procedure, shortened: as §2
Candida albicans [16] = assay: Antifungal activity at Candida albicans CAI4 assessed as reduction in colony formation at 0.9 mg/ml after 48 hrs by spot assay; type: functional, organism-based; procedure, shortened: as §2
[17] = target: T1, Multidrug resistance protein CDR2 (Candida albicans (strain SC5314 / ATCC MYA-2876) (Yeast)); assay: Modulation of CDR2-mediated rhodamine 6G accumulation in Candida albicans CAI4 assessed as increase in R6G influx at 800 ug/ml after 180 mins by spectrofluorimetry; procedure, shortened: as §4
[18] = target: Multidrug resistance protein CDR1 (Candida albicans) (UniProt P43071); assay: Modulation of CDR1-mediated rhodamine 6G accumulation in Candida albicans CAI4 assessed as inhibition of fungal growth at 800 ug/ml after 48 hrs by spot assay
Procedure, shortened: (§5)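 Spot assay: CAI4 grown in YEPD at 30 °C (16 h primary, 5 h secondary), diluted in 0.9% saline and spotted as 10⁵–10⁰ cells on YEPD agar containing compound plus R6G; solvent (MeOH/DMSO 1:1) and YEPD-only control plates; growth scored after 48 h at 30 °C.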

[19] = target: T1, Multidrug resistance protein CDR2 (Candida albicans (strain SC5314 / ATCC MYA-2876) (Yeast)); assay: Modulation of CDR2-mediated rhodamine 6G accumulation in Candida albicans CAI4 assessed as inhibition of fungal growth at 800 ug/ml after 48 hrs by spot assay; procedure, shortened: as §5
Candida albicans [20] = assay: Antifungal activity at Candida albicans CAI4 assessed as inhibition of fungal growth at 1 mg/ml after 48 hrs by spot assay; type: functional, organism-based; procedure, shortened: as §2
[21] = Partition coefficient, log P of the compound; type: physicochemical; settings: octanol/water

Sequence of Multidrug resistance protein CDR1 (Candida albicans) (P43071 whole entry, looked up): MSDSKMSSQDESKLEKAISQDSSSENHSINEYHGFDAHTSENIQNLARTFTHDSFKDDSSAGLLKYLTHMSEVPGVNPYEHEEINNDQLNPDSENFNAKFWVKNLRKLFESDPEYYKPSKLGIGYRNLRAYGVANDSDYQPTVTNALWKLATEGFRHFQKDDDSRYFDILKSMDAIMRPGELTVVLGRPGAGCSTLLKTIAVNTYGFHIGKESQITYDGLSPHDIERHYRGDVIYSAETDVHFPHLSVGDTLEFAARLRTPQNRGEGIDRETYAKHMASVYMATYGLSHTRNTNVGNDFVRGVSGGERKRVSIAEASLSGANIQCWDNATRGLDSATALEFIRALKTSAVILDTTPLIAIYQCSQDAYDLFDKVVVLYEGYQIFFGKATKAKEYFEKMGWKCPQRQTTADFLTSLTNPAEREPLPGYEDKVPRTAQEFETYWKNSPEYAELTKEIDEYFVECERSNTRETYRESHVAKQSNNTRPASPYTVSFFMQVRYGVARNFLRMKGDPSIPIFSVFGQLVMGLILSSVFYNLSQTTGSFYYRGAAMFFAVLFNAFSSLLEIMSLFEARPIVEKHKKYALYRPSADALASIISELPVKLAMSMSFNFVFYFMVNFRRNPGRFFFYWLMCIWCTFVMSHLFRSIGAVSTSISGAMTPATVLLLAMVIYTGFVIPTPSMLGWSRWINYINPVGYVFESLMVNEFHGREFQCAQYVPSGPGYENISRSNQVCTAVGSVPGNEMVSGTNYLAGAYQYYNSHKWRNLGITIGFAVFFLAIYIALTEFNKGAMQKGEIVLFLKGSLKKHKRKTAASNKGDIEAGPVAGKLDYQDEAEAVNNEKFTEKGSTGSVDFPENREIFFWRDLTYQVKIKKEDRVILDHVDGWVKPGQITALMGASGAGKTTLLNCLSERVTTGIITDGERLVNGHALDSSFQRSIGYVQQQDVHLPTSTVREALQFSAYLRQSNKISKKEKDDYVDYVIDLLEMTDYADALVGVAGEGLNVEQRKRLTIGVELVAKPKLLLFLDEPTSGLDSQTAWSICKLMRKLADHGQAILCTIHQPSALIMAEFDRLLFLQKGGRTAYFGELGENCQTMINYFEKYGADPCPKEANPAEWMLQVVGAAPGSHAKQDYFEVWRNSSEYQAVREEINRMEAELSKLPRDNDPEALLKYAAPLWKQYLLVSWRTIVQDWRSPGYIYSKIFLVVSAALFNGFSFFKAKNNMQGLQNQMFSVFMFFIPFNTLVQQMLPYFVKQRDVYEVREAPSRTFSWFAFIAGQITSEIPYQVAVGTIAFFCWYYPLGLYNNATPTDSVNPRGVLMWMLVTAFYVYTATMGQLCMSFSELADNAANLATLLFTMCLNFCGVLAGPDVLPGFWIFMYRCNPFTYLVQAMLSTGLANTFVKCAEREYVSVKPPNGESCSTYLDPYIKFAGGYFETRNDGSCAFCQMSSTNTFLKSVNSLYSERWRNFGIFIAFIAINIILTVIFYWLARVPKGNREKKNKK

Row | SMILES | RBA [1] | RBA [2] | RBA [3] | MIC80 (Candida albicans [4]) | Ka [5] | Ka (ATP) | Activity [6] | Activity [7] | Activity [8] | further results
1 | COc1ccc(CCN(C)CCCC(C#N)(c2ccc(OC)c(OC)c2)C(C)C)cc1OC (stereo unspecified) | 1.11 | 2.01 | 2.8 |  |  |  |  |  |  | 
2 | O=c1c2ccccc2n(CC(O)CN2CCC(N3CCCCC3)CC2)c2c(Cl)cccc12 (stereo unspecified) |  |  |  | > 3000 µg/mL | 18.6 ×10⁵ /M | 11 ×10⁵ /M |  |  |  | 
3 | O=c1c2ccccc2n(CC(O)CN2CCCCC2)c2c(Cl)cccc12 (stereo unspecified) |  |  |  | > 3000 µg/mL | 1.48 ×10⁵ /M | 5 ×10⁵ /M |  |  |  | 
4 | CCN(CC)CC(O)Cn1c2ccccc2c(=O)c2cccc(Cl)c21 (stereo unspecified) |  |  |  | 1500 µg/mL (≈ 4.18 mM) | 0.39 ×10⁵ /M | 7.9 ×10⁵ /M |  |  |  | 
5 | O=c1c2ccccc2n(CC(O)CN2CCCC2)c2c(Cl)cccc12 (stereo unspecified) |  |  |  | > 3000 µg/mL | 0.95 ×10⁵ /M | 6.57 ×10⁵ /M |  |  |  | 
6 | O=C(O)c1cccc2c(=O)c3ccccc3n(CC(O)CN3CCCCC3)c12 (stereo unspecified) | 1.57 | 1.66 | 2.44 |  | 19.7 ×10⁵ /M | inactive | 144% | 57% | 66% | 
7 | CC(=O)[C@H]1CC[C@H]2[C@@H]3CCC4=CC(=O)CC[C@]4(C)[C@H]3CC[C@]12C | 1 | 1.11 | 1.42 |  |  |  |  |  |  | 
8 | O=C(O)c1cccc2c(=O)c3ccccc3n(CC(O)CN3CCCC3)c12 (stereo unspecified) | 1.6 | 1.85 | 2 | 781 µg/mL (≈ 2.13 mM) | 1.5 ×10⁵ /M | inactive | 100% | 60% | 85% | inhibition (Candida albicans [9]): inactive; inhibition [10]: Active; inhibition (Candida albicans [11]): inactive; inhibition [12]: Active; inhibition (Candida albicans [13]): inactive; inhibition [14]: Active; inhibition (Candida albicans [15]): Active; inhibition (Candida albicans [16]): Active; inhibition [17]: Active; inhibition [18]: Active; inhibition [19]: Active; inhibition (Candida albicans [20]): inactive
9 | CC(C)N(CC(O)Cn1c2ccccc2c(=O)c2cccc(C(=O)O)c21)C(C)C (stereo unspecified) | 1.53 | 1.6 | 2.05 |  | 2 ×10⁵ /M | inactive | 105% | 53% | 60% | 
10 | O=c1c2ccccc2n(CC(O)CN2CCOCC2)c2c(Cl)cccc12 (stereo unspecified) |  |  |  | > 3000 µg/mL | 17.1 ×10⁵ /M | 4.08 ×10⁵ /M |  |  |  | 
11 | CCN(CC)CC(O)Cn1c2ccccc2c(=O)c2cccc(C(=O)O)c21 (stereo unspecified) | 1.65 | 1.7 | 2.12 |  | 7.74 ×10⁵ /M | inactive | 112% | 65% | 70% | 
12 | CC[C@]1(O)C[C@@H]2CN(CCc3c([nH]c4ccccc34)[C@@](C(=O)OC)(c3cc4c(cc3OC)N(C)[C@H]3[C@@](O)(C(=O)OC)[C@H](OC(C)=O)[C@]5(CC)C=CCN6CC[C@]43[C@@H]65)C2)C1 | 0.98 | 1.37 | 1.21 |  |  |  |  |  |  | 
13 | CC(C)N(CC(O)Cn1c2ccccc2c(=O)c2cccc(Cl)c21)C(C)C (stereo unspecified) |  |  |  | > 3000 µg/mL | 2.2 ×10⁵ /M | 1.42 ×10⁵ /M |  |  |  | 
14 | O=C(O)c1cccc2c(=O)c3ccccc3n(CC(O)CN3CCOCC3)c12 (stereo unspecified) | 1.63 | 2 | 2.66 |  | 3.82 ×10⁵ /M | inactive | 166% | 63% | 100% | logP [21]: 0.6
